logD, IC50 and pC60 data for 9 compounds are collected here from ChEMBL document CHEMBL1122788, “Quantitative relationships between alpha-adrenergic activity and binding affinity of alpha-adrenoceptor agonists and antagonists” (J Med Chem, 1984).

Counter-ions that a name gives are not always drawn.

Tested on in one data set: not listed separately
Briefly: Apparent partion coefficient of compound was evaluated in octanol/buffer at pH of 7.4 at 37 degree Centigrade. Type of data set: physicochemical. The note with it: pH 7.4.
For `FC(F)(F)c1ccc(Cl)c(NC2=NCCN2)c1`, the logD is 1.54.

Take `c1ccc(C2CC2)c(OCC2=NCCN2)c1` [CIRAZOLINE]: the logD came out at 0.53.

In the case of `Cc1cc(C(C)(C)C)c(O)c(C)c1CC1=NCCN1` [OXYMETAZOLINE], the logD was -0.32.

The next data set concerns the target T1, Adrenergic receptor alpha-2 (Rattus norvegicus, UniProt P22086+P19328+P22909).
T1 sequence (P22086 whole entry): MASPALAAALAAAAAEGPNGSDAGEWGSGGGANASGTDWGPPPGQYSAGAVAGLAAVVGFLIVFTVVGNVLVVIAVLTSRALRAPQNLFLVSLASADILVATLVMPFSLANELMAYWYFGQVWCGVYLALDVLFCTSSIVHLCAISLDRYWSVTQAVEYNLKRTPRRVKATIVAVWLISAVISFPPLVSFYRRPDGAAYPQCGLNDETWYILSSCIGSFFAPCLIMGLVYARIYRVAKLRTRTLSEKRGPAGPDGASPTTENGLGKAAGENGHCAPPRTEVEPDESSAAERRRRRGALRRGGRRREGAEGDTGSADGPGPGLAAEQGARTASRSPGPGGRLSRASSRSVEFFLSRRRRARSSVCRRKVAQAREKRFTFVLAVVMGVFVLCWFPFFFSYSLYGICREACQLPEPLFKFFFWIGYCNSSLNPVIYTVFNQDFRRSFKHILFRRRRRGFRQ
T1 sequence (P19328 whole entry): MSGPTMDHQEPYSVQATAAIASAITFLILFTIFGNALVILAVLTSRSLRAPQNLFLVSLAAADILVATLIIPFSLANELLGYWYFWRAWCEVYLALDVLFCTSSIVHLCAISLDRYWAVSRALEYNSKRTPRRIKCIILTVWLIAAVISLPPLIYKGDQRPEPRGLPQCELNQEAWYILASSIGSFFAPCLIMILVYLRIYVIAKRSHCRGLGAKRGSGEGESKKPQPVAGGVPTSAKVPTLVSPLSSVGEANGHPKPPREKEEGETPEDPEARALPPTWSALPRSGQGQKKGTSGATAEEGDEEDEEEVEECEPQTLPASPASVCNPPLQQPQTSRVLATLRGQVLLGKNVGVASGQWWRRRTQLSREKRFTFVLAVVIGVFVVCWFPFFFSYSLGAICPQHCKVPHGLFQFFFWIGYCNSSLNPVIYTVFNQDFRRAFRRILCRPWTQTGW
T1 sequence (P22909 whole entry): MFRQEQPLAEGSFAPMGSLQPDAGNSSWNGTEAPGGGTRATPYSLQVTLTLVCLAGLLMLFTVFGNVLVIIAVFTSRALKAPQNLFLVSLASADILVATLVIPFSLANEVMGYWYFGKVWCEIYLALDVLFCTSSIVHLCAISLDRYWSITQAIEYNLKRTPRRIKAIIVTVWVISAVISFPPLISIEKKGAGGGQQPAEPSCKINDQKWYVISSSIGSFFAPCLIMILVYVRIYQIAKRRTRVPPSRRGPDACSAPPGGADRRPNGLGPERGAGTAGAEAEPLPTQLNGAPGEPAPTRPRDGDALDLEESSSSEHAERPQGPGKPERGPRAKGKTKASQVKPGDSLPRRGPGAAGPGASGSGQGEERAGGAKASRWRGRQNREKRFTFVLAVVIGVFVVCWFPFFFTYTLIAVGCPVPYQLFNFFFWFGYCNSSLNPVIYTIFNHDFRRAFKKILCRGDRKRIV
The experiment in a line: 50% inhibition of specific [3H]clonidine binding (0.4 nM) to Alpha-2 adrenergic receptors in rat isolated brain membranes. Type of data set: cell membranes, Membrane.
Conditions: not given
In outline: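 Whole rat brain (minus cerebellum) from male Wistar rats (200–250 g), homogenized in ice-cold 50 mM Tris-HCl pH 7.7 and washed twice at 50000g. Bound ligand was collected by rapid filtration and counted. IC50 was derived by log-probit analysis.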
`CCCN(CCC)C1CCc2c(ccc(O)c2O)C1` (stereo not drawn) displayed an IC50 of 0.08 µM.

The compound `CN(C)C1CCc2c(ccc(O)c2O)C1` (stereo not drawn) gave an IC50 of 0.017 µM.

On to `CCCN(CCC)C1CCc2cc(O)c(O)cc2C1` (stereo not drawn), for which the IC50 stood at 0.087 µM.

For the compound `CCCN(CCC)C1CCc2ccc(O)cc2C1` (stereo not drawn), the IC50 is 1.2 µM.

In turn, `CCCN(CCC)C1CCc2c(O)cccc2C1` (stereo not drawn) [5-OH-DPAT] came in with an IC50 of 0.85 µM.

For `CNCC(O)c1cccc(NS(C)(=O)=O)c1` (stereo not drawn) [AMIDEPHRINE MESYLATE], the IC50 came to 1.9 µM.

The next data set has as its target T1, Adrenergic receptor alpha-2. The experiment in a line: Binding affinity against Alpha-2 adrenergic receptor is the ability to inhibit the specific [3H]-clonidine binding (0.4 nM) to rat isolated brain membranes by 50% was reported; 5.9*10e-8. Type of data set: tissue-based, Membrane.
Conditions: not given
As to `c1ccc(C2CC2)c(OCC2=NCCN2)c1` [CIRAZOLINE], the half-maximal inhibitory concentration (IC50) was found to be 0.059 µM.

A further data set shares this target. The experiment in a line: Binding affinity against alpha-2 adrenergic receptor is the ability to inhibit the specific [3H]clonidine binding (0.4 nM) to rat isolated brain membranes by 50% was reported.
Conditions: not given
On the set-up: species or system Membrane. In outline: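 Whole rat brain (minus cerebellum) from male Wistar rats (200–250 g), homogenized in ice-cold 50 mM Tris-HCl pH 7.7 and washed twice at 50000g. […] Bound ligand was collected by rapid filtration and counted. IC50 was derived by log-probit analysis.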
As to `FC(F)(F)c1ccc(Cl)c(NC2=NCCN2)c1`, the IC50 stood at 0.15 µM.

For another data set, the target named is T2, Adrenergic receptor alpha-1 (Rattus norvegicus, UniProt P15823+P23944+P43140).
T2 sequence (P15823 whole entry): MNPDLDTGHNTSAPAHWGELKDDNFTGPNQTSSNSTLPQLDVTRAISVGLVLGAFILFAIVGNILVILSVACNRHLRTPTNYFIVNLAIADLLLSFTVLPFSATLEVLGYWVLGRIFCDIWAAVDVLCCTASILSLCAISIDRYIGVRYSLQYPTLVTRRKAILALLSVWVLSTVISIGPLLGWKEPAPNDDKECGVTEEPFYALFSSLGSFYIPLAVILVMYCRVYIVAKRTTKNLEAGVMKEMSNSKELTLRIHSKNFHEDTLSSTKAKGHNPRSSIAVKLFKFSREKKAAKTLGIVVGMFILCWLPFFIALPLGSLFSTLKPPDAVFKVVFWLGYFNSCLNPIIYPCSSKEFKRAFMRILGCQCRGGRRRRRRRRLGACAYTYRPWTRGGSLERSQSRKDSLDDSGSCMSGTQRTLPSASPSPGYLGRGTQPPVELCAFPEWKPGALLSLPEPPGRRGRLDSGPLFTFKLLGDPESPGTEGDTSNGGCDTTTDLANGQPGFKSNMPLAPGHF
T2 sequence (P23944 whole entry): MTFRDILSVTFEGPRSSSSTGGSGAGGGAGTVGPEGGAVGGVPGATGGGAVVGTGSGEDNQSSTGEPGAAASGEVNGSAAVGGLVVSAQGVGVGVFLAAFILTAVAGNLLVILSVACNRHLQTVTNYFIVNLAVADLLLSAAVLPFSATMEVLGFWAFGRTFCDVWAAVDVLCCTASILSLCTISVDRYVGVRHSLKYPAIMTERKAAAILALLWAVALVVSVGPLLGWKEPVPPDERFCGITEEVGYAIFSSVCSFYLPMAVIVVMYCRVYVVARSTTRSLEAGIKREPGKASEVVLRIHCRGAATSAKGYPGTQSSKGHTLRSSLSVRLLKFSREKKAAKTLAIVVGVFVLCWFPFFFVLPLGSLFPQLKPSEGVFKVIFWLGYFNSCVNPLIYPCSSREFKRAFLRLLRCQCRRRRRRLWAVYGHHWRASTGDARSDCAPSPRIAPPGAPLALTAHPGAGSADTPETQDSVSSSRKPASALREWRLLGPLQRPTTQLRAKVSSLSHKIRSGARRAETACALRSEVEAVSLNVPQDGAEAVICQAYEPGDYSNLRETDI
T2 sequence (P43140 whole entry): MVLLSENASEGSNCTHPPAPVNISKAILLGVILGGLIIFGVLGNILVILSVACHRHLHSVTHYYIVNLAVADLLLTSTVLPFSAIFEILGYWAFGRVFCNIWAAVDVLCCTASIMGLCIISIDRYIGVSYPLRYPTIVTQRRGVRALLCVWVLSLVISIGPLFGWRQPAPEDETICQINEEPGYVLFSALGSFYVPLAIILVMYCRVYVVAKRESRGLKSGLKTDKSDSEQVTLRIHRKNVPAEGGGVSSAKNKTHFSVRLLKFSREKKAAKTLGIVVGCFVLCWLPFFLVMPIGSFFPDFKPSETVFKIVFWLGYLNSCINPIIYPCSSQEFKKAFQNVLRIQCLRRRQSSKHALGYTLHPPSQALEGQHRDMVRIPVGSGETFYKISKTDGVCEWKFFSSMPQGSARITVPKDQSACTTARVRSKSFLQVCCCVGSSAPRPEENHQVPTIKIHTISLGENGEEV
The experiment in a line: Binding affinity against alpha-1 adrenergic receptor is the ability to inhibit the specific [3H]prazosin binding (0.2 nM) to rat isolated brain membranes by 50% was reported; 8.9*10e-7. Type of data set: tissue-based, Membrane.
Conditions: not given
For the compound `c1ccc(C2CC2)c(OCC2=NCCN2)c1` [CIRAZOLINE], the IC50 came to 0.89 µM.

The test system of another data set is Rattus norvegicus. The experiment in a line: Hypertensive activity (increase in arterial pressure to 60 mmHg)) after i.v. administration to pithed rats.
Conditions: not given
`FC(F)(F)c1ccc(Cl)c(NC2=NCCN2)c1` had a pC60 of 1.21 uM kg-1.

As for `CCCN(CCC)C1CCc2c(ccc(O)c2O)C1` (stereo not drawn), the pC60 worked out at 0.54 uM kg-1.

`CN(C)C1CCc2c(ccc(O)c2O)C1` (stereo not drawn) came in with a pC60 of 1.2 uM kg-1.

`CCCN(CCC)C1CCc2cc(O)c(O)cc2C1` (stereo not drawn) yielded a pC60 of 0.36 uM kg-1.

In the case of `CCCN(CCC)C1CCc2ccc(O)cc2C1` (stereo not drawn), the pC60 is -0.09 uM kg-1.

With `CCCN(CCC)C1CCc2c(O)cccc2C1` (stereo not drawn) [5-OH-DPAT], the pC60 is on record as -0.13 uM kg-1.

On to `CNCC(O)c1cccc(NS(C)(=O)=O)c1` (stereo not drawn) [AMIDEPHRINE MESYLATE], for which the pC60 was 1.36 uM kg-1.

As to `c1ccc(C2CC2)c(OCC2=NCCN2)c1` [CIRAZOLINE], the pC60 is 2.36 uM kg-1.

`Cc1cc(C(C)(C)C)c(O)c(C)c1CC1=NCCN1` [OXYMETAZOLINE]: the pC60 stood at 2.24 uM kg-1.

The target in a further data set is T2, Adrenergic receptor alpha-1. Briefly: Binding affinity against alpha-1 adrenergic receptor is the ability to inhibit the specific [3H]prazosin binding (0.2 nM) to rat isolated brain membranes by 50% was reported.
Conditions: not given
As for `FC(F)(F)c1ccc(Cl)c(NC2=NCCN2)c1`, the IC50 was determined as 0.47 µM.

For the compound `CCCN(CCC)C1CCc2c(ccc(O)c2O)C1` (stereo not drawn), the IC50 came to 15 µM.

Consider `CN(C)C1CCc2c(ccc(O)c2O)C1` (stereo not drawn), for which the IC50 came out at 39 µM.

`CCCN(CCC)C1CCc2cc(O)c(O)cc2C1` (stereo not drawn) gave an IC50 of 24 µM.

`CCCN(CCC)C1CCc2ccc(O)cc2C1` (stereo not drawn) returned an IC50 of 18 µM.

For the compound `CCCN(CCC)C1CCc2c(O)cccc2C1` (stereo not drawn) [5-OH-DPAT], the IC50 came to 18 µM.

For the compound `CNCC(O)c1cccc(NS(C)(=O)=O)c1` (stereo not drawn) [AMIDEPHRINE MESYLATE], the IC50 turned out to be 40 µM.
